Experimental data: BindingDB's records for doi:10.1021/jm9811256 (Academy of Sciences of The Czech Republic, 1999)

Tests used:
[1] = Inhibition of herpes simplex virus type 1 thymidine kinase (HSV-1 TK-) B2006 strain
[2] = Inhibitory activity against varicella zoster virus thymidine kinase (VZV TK+) YS strain
[3] = Inhibitory activity against varicella zoster virus thymidine kinase (VZV TK+) OKA strain
[4] = Inhibitory activity against varicella zoster virus thymidine kinase (VZV TK-) 07/1 strain
[5] = Inhibitory activity against herpes simplex virus type 1 (HSV-1) thymidine kinase (TK) VMW 1837 strain
Thymidine kinase [6] = target: T1, Thymidine kinase (Human herpesvirus 3, UniProt Q6QCL9); test: Inhibitory activity against varicella zoster virus thymidine kinase (VZV TK+) YS strain
T1 sequence (Q6QCL9 whole entry): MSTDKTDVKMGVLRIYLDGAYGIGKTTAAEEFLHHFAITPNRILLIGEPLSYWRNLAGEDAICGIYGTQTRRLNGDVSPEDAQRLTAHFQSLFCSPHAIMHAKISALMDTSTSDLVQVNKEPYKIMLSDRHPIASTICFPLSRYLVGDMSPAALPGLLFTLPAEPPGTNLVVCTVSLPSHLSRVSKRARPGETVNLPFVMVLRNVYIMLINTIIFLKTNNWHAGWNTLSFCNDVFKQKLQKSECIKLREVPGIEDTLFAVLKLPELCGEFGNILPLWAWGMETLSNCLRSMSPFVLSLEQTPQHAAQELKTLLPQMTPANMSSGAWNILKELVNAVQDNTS
Summary of the method: (§1)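 HEL cell cultures were grown to confluence and infected with 100 CCID50 of VZV. After a 1 h adsorption period, unbound virus was removed and compound was added at serial concentrations (400, 200, 100, ... μg/mL). Cytopathic effect was read when untreated virus controls reached full cytopathicity.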

[7] = Inhibition of varicella zoster virus thymidine kinase (VZV TK+) YS/R strain
Thymidine kinase [8] = target: T1, Thymidine kinase; test: Inhibitory activity against varicella zoster virus thymidine kinase (VZV TK+) OKA strain
Summary of the method: as §1

Compound	EC50 [1] [µM]	EC50 [2] [µM]	EC50 [3] [µM]	EC50 [4] [µM]	EC50 [5] [µM]	EC50 (Thymidine kinase [6]) [µM]	EC50 [7] [µM]	EC50 (Thymidine kinase [8]) [µM]
CC(C)OP(=O)(COCCn1cnc2c(N)nc(N)nc21)OC(C)C	644	96.6	> 134	> 134	214	–	–	–
CC(C)OP(=O)(COCCn1cnc2c(N)nc(Cl)nc21)OC(C)C	–	9.44	1.27	–	–	–	–	–
CC(C)OP(=O)(COCCn1c(Br)nc2c(N)nc(N)nc21)OC(C)C	> 886	> 110	57.6	> 110	> 886	–	–	–
Nc1ccnc2c1ncn2CCOCP(=O)(O)O	734	734	> 1460	1100	551	–	–	–
Nc1ncnc2c1ccn2CCOCP(=O)(O)O	1100	73.4	183	–	551	–	–	–
CC(C)OP(=O)(COCCn1cnc2nc(N)nc(O)c21)OC(C)C	> 535	> 133	> 133	–	> 535	–	–	–
Nc1nnc(N)c2c1ncn2CCOCP(=O)(O)O	> 693	> 173	> 173	> 173	1040	–	–	–
CC(C)CCCCCOP(=O)(O)COCCn1cnc2c(O)nc(N)nc21	597	32.3	3.98	87.1	597	–	–	–
Nc1ncnc2c1nc(Br)n2CCOCP(=O)(O)O	–	> 142	> 142	> 142	–	–	–	–
CC(C)OP(=O)(COCCn1cnc2c(N)ncnc21)OC(C)C	> 1110	111	19.5	55.9	> 1110	–	–	–
CC(C)OP(=O)(COCCn1cnc2c(Cl)nc(N)nc21)OC(C)C	–	25.5	33.1	22.9	–	–	–	–
CC(C)CCCCCOP(=O)(COCCn1cnc2nc(N)nc(Cl)c21)OCCCCCC(C)C	> 30	> 9.39	> 9.39	> 9.39	> 30	–	–	–
Nc1nc(O)c2c(ncn2CCOCP(=O)(O)O)n1	> 691	> 172	152	–	> 691	–	–	–
Nc1cccc2c1ncn2CCOCP(=O)(O)O	> 1470	> 184	> 184	> 184	> 1470	–	–	–
Nc1cc2ncn(CCOCP(=O)(O)O)c2c(O)n1	> 693	–	–	–	> 693	–	–	–
CCOP(=O)(O)COCCn1cnc2c(O)nc(N)nc21	12.6	0.0315	0.0252	0.0126	6.3	–	–	–
Nc1nc(N)c2nc(Br)n(CCOCP(=O)(O)O)c2n1	54.4	22.8	8.71	16.3	54.4	–	–	–
Nc1ccn(CCOCP(=O)(O)O)c(=O)c1	–	261	> 402	302	–	–	–	–
Nc1nc(O)nc2c1ncn2CCOCP(=O)(O)O	> 1380	> 172	> 172	> 172	> 1380	–	–	–
Nc1nc(N)c2ncn(CCOCP(=O)(O)O)c2n1 [PMEDAP]	–	6.93	3.46	8.67	6.93	–	–	–
CC(C)CCCCCOP(=O)(COCCn1cnc2c(N)nc(N)nc21)OCCCCCC(C)C	> 31.2	6.24	> 9.75	> 39	> 31.2	–	–	–
Nc1nc(O)c2nc(Br)n(CCOCP(=O)(O)O)c2n1	> 1080	48.9	10.8	76	130	–	–	–
Nc1nc(S)c2c(ncn2CCOCP(=O)(O)O)n1	> 327	98.2	121	65.5	65.5	–	–	–
CC(C)OP(=O)(O)COCCn1cnc2c(N)ncnc21	> 1260	> 158	> 158	> 158	951	–	–	–
CC(C)CCCCCOP(=O)(COCCn1cnc2c(Cl)nc(N)nc21)OCCCCCC(C)C	> 30	> 3.75	> 3.75	> 3.75	> 30	–	–	–
Nc1nc(=O)ccn1CCOCP(=O)(O)O	–	160	> 401	> 401	–	–	–	–
CCOP(=O)(O)COCCn1cnc2c(N)nc(N)nc21	632	15.8	12.6	6.32	474	–	–	–

Compound	EC50 [1] [µM]	EC50 [2] [µM]	EC50 [3] [µM]	EC50 [4] [µM]	EC50 [5] [µM]	EC50 (Thymidine kinase [6]) [µM]	EC50 [7] [µM]	EC50 (Thymidine kinase [8]) [µM]
Nc1cc2c(ncn2CCOCP(=O)(O)O)c(O)n1	24.2	–	2.56	3.22	6.93	5.55	1.76	–
O=P(O)(O)COCCn1cnc2c(S)ncnc21	> 1370	> 172	–	> 172	> 1370	–	–	–
Nc1ccn(CCOCP(=O)(O)O)c(=O)n1	–	1600	602	602	401	–	–	–
CSc1ncnc2c1ncn2CCOCP(=O)(O)O	–	> 1310	164	> 1310	–	–	–	–
Cc1nc(N)nc2c1ncn2CCOCP(=O)(O)O	522	> 174	> 174	> 174	696	–	–	–
CCOP(=O)(O)COCCn1cnc2c(N)ncnc21	497	199	132	149	497	–	–	–
Nc1nc(=O)n(CCOCP(=O)(O)O)cc1Br	914	15.2	18.2	9.14	60.9	–	–	–
NC1=NC2N=CC=NC2C(=O)N1CCOCP(=O)(O)O (centres undefined)	230	115	26.3	98.9	230	–	–	–
CC(C)OP(=O)(O)COCCn1cnc2c(O)nc(N)nc21	17.2	0.0302	0.0121	0.0151	17.2	–	–	–
Nc1cc(N)c2ncn(CCOCP(=O)(O)O)c2n1	522	> 174	> 174	> 174	243	–	–	–
Nc1nccc(OCCOCP(=O)(O)O)n1	–	> 401	> 401	> 401	> 802	–	–	–
Nc1nc(Cl)c2ncn(CCOCP(=O)(O)O)c2n1	0.487	0.227	0.0195	0.065	0.747	–	–	–
CC(C)CCCCCOP(=O)(COCCn1cnc2c(O)nc(N)nc21)OCCCCCC(C)C	> 155	8.17	–	35	> 155	–	–	21.4
Nc1cc2c(ncn2CCOCP(=O)(O)O)c(N)n1	1390	> 17.4	> 17.4	> 17.4	243	–	–	–
Nc1nc(Cl)nc2c1ncn2CCOCP(=O)(O)O	–	104	130	61.7	–	–	–	–
Nc1ncc2ncn(CCOCP(=O)(O)O)c2n1	–	102	219	98.8	256	–	–	–
CC(C)OP(=O)(O)COCCn1cnc2c(N)nc(N)nc21	> 1210	> 151	96.8	> 151	> 1210	–	–	–
Nc1nc(F)nc2c1ncn2CCOCP(=O)(O)O	68.6	99.5	85.8	113	240	–	–	–
CC(C)OP(=O)(COCCn1cnc2c(S)ncnc21)OC(C)C	> 1060	> 133	> 133	> 133	> 1060	–	–	–
CC(C)OP(=O)(COCCn1ncc(N)nc1=O)OC(C)C	–	290	> 299	239	–	–	–	–
Nc1nccc2c1ncn2CCOCP(=O)(O)O	–	367	183	257	–	–	–	–
CC(C)OP(=O)(COCCn1c(Br)nc2c(O)nc(N)nc21)OC(C)C	> 884	> 110	> 110	> 110	530	–	–	–
CC(C)OP(=O)(COCCn1cnc2c(O)nc(N)nc21)OC(C)C	642	37.4	53.5	83	642	–	–	–
Nc1cnn(CCOCP(=O)(O)O)c(=O)n1	–	> 399	> 399	> 399	–	–	–	–
CC(C)CCCCCOP(=O)(COCCn1cnc2c(N)ncnc21)OCCCCCC(C)C	> 6.43	4.01	4.82	6.63	> 6.43	–	–	–
CC(C)CCCCCOP(=O)(COCCn1cnc2nc(N)nc(O)c21)OCCCCCC(C)C	> 31.1	58.4	62.3	50.6	> 31.1	–	–	–
